In ChEMBL document CHEMBL1122207, “Antitumor agents. 2. Bisguanylhydrazones of anthracene-9,10-dicarboxaldehydes” (1982):

How the values were obtained:
Format in all cases: functional
Mus musculus [1] = species on record: Mus musculus; assay: Number of survivors of the total treated mice with B-16 melanoma, at 60 days.
Summary of the method: (§1)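 BDF1 mice were implanted ip with a homogenate from 0.05 g of B-16 melanoma and dosed ip on days 1-9. Cures are survivors over total at 60 days.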

Mus musculus [2] = species on record: Mus musculus; assay: Anticancer activity measured as the number of survivors of the total treated mice with P-388 leukemia at 30 days.
Summary of the method: (§2)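 BDF1 or CDF1 mice given 10^6 ascitic P-388 leukemia cells ip, then treated ip on days 1, 5 and 9. Cures are survivors over total treated at 30 days.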

Mus musculus [3] = assay: Percent increase in median life span of BDF1 mice with P-388 leukemia at dose 12.5 mg/kg administered intraperitoneally; conditions: BDF1, P388, ip, route intraperitoneal
Mus musculus [4] = assay: Percent increase in median life span of BDF1 mice with B-16 melanoma at dose 6 mg/kg administered intraperitoneally; conditions: BDF1, B16, ip, route intraperitoneal
Summary of the method: (§3)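 BDF1 mice were implanted ip with a homogenate from 0.05 g of B-16 melanoma. Ip dosing ran on days 1-9, starting 24 h after implant, in dose-response studies following NCI protocols. The read-out was percent increase in life span (ILS). T/C ≥125% was taken as significant.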

Mus musculus [5] = species on record: Mus musculus; assay: Cures is the number of survivors of the total treated mice (6) with P-388 leukemia, at 30 days.; summary of the method: as §2
Mus musculus [6] = species on record: Mus musculus; assay: Cures is the number of survivors of the total treated mice (10) with B-16 melanoma, at 60 days.; summary of the method: as §1
Mus musculus [7] = assay: Percent increase in median life span of BDF1 mice with P-388 leukemia at dose 3.1 mg/kg administered intraperitoneally; conditions: BDF1, P388, ip, route intraperitoneal
Mus musculus [8] = assay: Percent increase in median life span of BDF1 mice with B-16 melanoma at dose 3.1 mg/kg administered intraperitoneally; conditions: BDF1, B16, ip, route intraperitoneal; summary of the method: as §3
Mus musculus [9] = assay: Percent increase in median life span of BDF1 mice with B-16 melanoma at dose 12.5 mg/kg administered intraperitoneally; conditions: BDF1, B16, ip, route intraperitoneal; summary of the method: as §3
Mus musculus [10] = species on record: Mus musculus; assay: Cures is the number of survivors of the total treated mice (6) with P-388 leukemia, at 60 days.
Mus musculus [11] = assay: Percent increase in median life span of BDF1 mice with B-16 melanoma at dose 1.5 mg/kg administered intraperitoneally; conditions: BDF1, B16, ip, route intraperitoneal; summary of the method: as §3
Mus musculus [12] = assay: Percent increase in median life span of BDF1 mice with P-388 leukemia at dose 6.25 mg/kg administered intraperitoneally; conditions: BDF1, P388, ip, route intraperitoneal
Mus musculus [13] = assay: Percent increase in median life span of BDF1 mice with P-388 leukemia at dose 100 mg/kg administered intraperitoneally; conditions: BDF1, P388, ip, route intraperitoneal
Mus musculus [14] = assay: Percent increase in median life span of BDF1 mice with B-16 melanoma at dose 50 mg/kg administered intraperitoneally; conditions: BDF1, B16, ip, route intraperitoneal; summary of the method: as §3
Mus musculus [15] = assay: Percent increase in median life span of BDF1 mice with P-388 leukemia at dose 50 mg/kg administered intraperitoneally; conditions: BDF1, P388, ip, route intraperitoneal
Mus musculus [16] = assay: Percent increase in median life span of BDF1 mice with P-388 leukemia at dose 25 mg/kg administered intraperitoneally; conditions: BDF1, P388, ip, route intraperitoneal
Mus musculus [17] = assay: Percent increase in median life span of BDF1 mice with B-16 melanoma at dose 3 mg/kg administered intraperitoneally; conditions: BDF1, B16, ip, route intraperitoneal; summary of the method: as §3
Mus musculus [18] = species on record: Mus musculus; assay: Cures is the number of survivors of the total treated mice (12) with P-388 leukemia, at 30 days.; summary of the method: as §2
Mus musculus [19] = assay: Percent increase in median life span of BDF1 mice with B-16 melanoma at dose 12 mg/kg administered intraperitoneally; conditions: BDF1, B16, ip, route intraperitoneal; summary of the method: as §3
Mus musculus [20] = assay: Percent increase in median life span of BDF1 mice with P-388 leukemia administered intraperitoneally
Mus musculus [21] = assay: Percent increase in median life span of BDF1 mice with B-16 melanoma administered intraperitoneally; summary of the method: as §3
Mus musculus [22] = assay: Percent increase in median life span of BDF1 mice with B-16 melanoma at dose 6.00 mg/kg administered intraperitoneally; conditions: BDF1, B16, ip, route intraperitoneal; summary of the method: as §3
Mus musculus [23] = assay: Percent increase in median life span of BDF1 mice with B-16 melanoma at dose 6.25 mg/kg administered intraperitoneally; conditions: BDF1, B16, ip, route intraperitoneal; summary of the method: as §3

Br.Br.CN(/N=C/c1c2ccccc2c(/C=N/N(C)C(=N)N)c2ccccc12)C(=N)N
Cures (Mus musculus [1]): 0
Cures (Mus musculus [2]): 0
ILS at 12.5 mg/kg (Mus musculus [3]): 91%
ILS at 6 mg/kg (Mus musculus [4]): 50%

Cl.Cl.Fc1ccc2c(/C=N/NC3=NCCN3)c3cc(F)ccc3c(/C=N/NC3=NCCN3)c2c1
Cures (Mus musculus [5]): 1
Cures (Mus musculus [6]): 1
ILS at 3.1 mg/kg (Mus musculus [7]): 135%
ILS at 3.1 mg/kg (Mus musculus [8]): 111%

C(=N\NC1=NCCN1)/C1c2ccccc2C(/C=N/NC2=NCCN2)c2ccccc21.Cl.Cl (stereo unspecified)
Cures (Mus musculus [1]): 0
ILS at 12.5 mg/kg (Mus musculus [3]): 72%
ILS at 12.5 mg/kg (Mus musculus [9]): 100%

C(=N\NC1=NCCN1)/c1c2ccccc2c(/C=N/NC2=NCCN2)c2c1ccc1ccccc12.Cl.Cl
Cures (Mus musculus [10]): 1
Cures (Mus musculus [1]): 0
ILS at 12.5 mg/kg (Mus musculus [3]): 90%

CN1CCCN=C1N/N=C/c1c2ccccc2c(/C=N/NC2=NCCCN2C)c2ccccc12.Cl.Cl
Cures (Mus musculus [5]): 1
Cures (Mus musculus [1]): 0
ILS at 1.5 mg/kg (Mus musculus [11]): 80%
ILS at 6.25 mg/kg (Mus musculus [12]): 148%

Cl.Cl.Fc1cccc2c(/C=N/NC3=NCCN3)c3c(F)cccc3c(/C=N/NC3=NCCN3)c12
Cures (Mus musculus [5]): 1
Cures (Mus musculus [6]): 5
ILS at 100 mg/kg (Mus musculus [13]): 140%
ILS at 50 mg/kg (Mus musculus [14]): 194%

Cl.Cl.N=C(N/N=C/c1c2ccccc2c(/C=N/NC(=N)Nc2ccccc2)c2ccccc12)Nc1ccccc1
Cures (Mus musculus [1]): 0
Cures (Mus musculus [2]): 0
ILS at 50 mg/kg (Mus musculus [15]): 67%
ILS at 6 mg/kg (Mus musculus [4]): 50%

Cl.Cl.N=C(N)N/N=C/c1c2ccccc2c(/C=N/N=C(N)N)c2ccccc12
Cures (Mus musculus [5]): 3
Cures (Mus musculus [1]): 0
ILS at 25 mg/kg (Mus musculus [16]): 132%
ILS at 3 mg/kg (Mus musculus [17]): 67%

C(=N\NC1=NCCCN1)/c1c2ccccc2c(/C=N/NC2=NCCCN2)c2ccccc12.Cl.Cl
Cures (Mus musculus [18]): 1
Cures (Mus musculus [1]): 0
ILS at 12.5 mg/kg (Mus musculus [3]): 82%
ILS at 12 mg/kg (Mus musculus [19]): 106%

CC(C)(C)c1ccc2c(/C=N/NC3=NCCN3)c3ccccc3c(/C=N/NC3=NCCN3)c2c1.Cl.Cl
Cures (Mus musculus [1]): 0
Cures (Mus musculus [2]): 0
ILS (Mus musculus [20]): 0%
ILS (Mus musculus [21]): 0%

CN(C)CCC/N=C(\S)N/N=C/c1c2ccccc2c(/C=N/N/C(S)=N/CCCN(C)C)c2ccccc12.Cl.Cl
Cures (Mus musculus [1]): 0
Cures (Mus musculus [2]): 0
ILS at 6 mg/kg (Mus musculus [22]): 77%
ILS at 6.25 mg/kg (Mus musculus [12]): 100%

C(=N\NC1=NCCN1)/c1c2ccccc2c(/C=N/NC2=NCCN2)c2cc3ccccc3cc12.Cl.Cl
Cures (Mus musculus [2]): 0
Cures (Mus musculus [6]): 1
ILS at 6.25 mg/kg (Mus musculus [23]): 136%
ILS at 12.5 mg/kg (Mus musculus [3]): 91%

Cl.Cl.Fc1ccc2c(/C=N/NC3=NCCN3)c3ccccc3c(/C=N/NC3=NCCN3)c2c1
Cures (Mus musculus [18]): 3
Cures (Mus musculus [6]): 4
ILS at 6.25 mg/kg (Mus musculus [12]): 123%
ILS at 3.1 mg/kg (Mus musculus [8]): 183%

Cl.Cl.S=C(NCCCN1CCOCC1)N/N=C/c1c2ccccc2c(/C=N/NC(=S)NCCCN2CCOCC2)c2ccccc12
Cures (Mus musculus [1]): 0
Cures (Mus musculus [2]): 0
ILS at 100 mg/kg (Mus musculus [13]): 53%
ILS at 50 mg/kg (Mus musculus [14]): 75%

Cl.Cl.Fc1cccc2c(/C=N/NC3=NCCN3)c3ccccc3c(/C=N/NC3=NCCN3)c12
Cures (Mus musculus [2]): 0
Cures (Mus musculus [6]): 1
ILS at 3.1 mg/kg (Mus musculus [7]): 115%
ILS at 3.1 mg/kg (Mus musculus [8]): 100%

CC(C)N(CC/N=C(\S)N/N=C/c1c2ccccc2c(/C=N/N/C(S)=N/CCN(C(C)C)C(C)C)c2ccccc12)C(C)C.Cl.Cl
Cures (Mus musculus [2]): 0
ILS at 100 mg/kg (Mus musculus [13]): 53%

CN(C)CCCCC/N=C(\S)N/N=C/c1c2ccccc2c(/C=N/N/C(S)=N/CCCCCN(C)C)c2ccccc12.Cl.Cl
Cures (Mus musculus [1]): 0
Cures (Mus musculus [2]): 0
ILS at 6 mg/kg (Mus musculus [22]): 97%
ILS at 25 mg/kg (Mus musculus [16]): 48%

COCC/N=C(\S)N/N=C/c1c2ccccc2c(/C=N/N/C(S)=N/CCOC)c2ccccc12
ILS (Mus musculus [20]): 0%

CN(/N=C/c1c2ccccc2c(/C=N/N(C)C2=NCCN2)c2ccccc12)C1=NCCN1
Cures (Mus musculus [5]): 1
Cures (Mus musculus [1]): 0
ILS at 6.25 mg/kg (Mus musculus [12]): 124%
ILS at 3 mg/kg (Mus musculus [17]): 95%

C/N=C(\NC)N/N=C/c1c2ccccc2c(/C=N/N/C(=N/C)NC)c2ccccc12
Cures (Mus musculus [5]): 1
Cures (Mus musculus [1]): 0
ILS at 6.25 mg/kg (Mus musculus [12]): 118%
ILS at 3 mg/kg (Mus musculus [17]): 111%

CN(C)c1ccc(N/C(S)=N/N=C/c2c3ccccc3c(/C=N/N=C(/S)Nc3ccc(N(C)C)cc3)c3ccccc23)cc1
ILS (Mus musculus [20]): 0%

Cc1ccc2c(/C=N/NC3=NCCN3)c3ccccc3c(/C=N/NC3=NCCN3)c2c1Cl.Cl.Cl
Cures (Mus musculus [2]): 0
Cures (Mus musculus [6]): 4
ILS at 12.5 mg/kg (Mus musculus [3]): 130%
ILS at 12.5 mg/kg (Mus musculus [9]): 220%

CN(C)C(=N)N/N=C/c1c2ccccc2c(/C=N/N=C(\N)N(C)C)c2cc(Cl)ccc12.Cl.Cl
Cures (Mus musculus [1]): 0
Cures (Mus musculus [2]): 0
ILS at 12.5 mg/kg (Mus musculus [3]): 82%
ILS at 6 mg/kg (Mus musculus [4]): 39%

Cl.Cl.Clc1cccc2c(/C=N/NC3=NCCN3)c3ccccc3c(/C=N/NC3=NCCN3)c12
Cures (Mus musculus [5]): 3
Cures (Mus musculus [6]): 3
ILS at 1.5 mg/kg (Mus musculus [11]): 153%
ILS at 6.25 mg/kg (Mus musculus [12]): 186%
